Measurements as given in ChEMBL document CHEMBL3864175, “Sulfonamides as Selective NaV1.7 Inhibitors: Optimizing Potency and Pharmacokinetics to Enable in Vivo Target Engagement” (ACS Med Chem Lett, 2016).

What was measured:
[1] = Unbound clearance in rat at 0.5 mg/kg, iv by LC-MS/MS analysis; type: ADME, organism-based; conditions: in vivo
Outline: (§1)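 Male rats, n = 2 per group, dosed intravenously at 0.5 mg/kg as a solution in 100% DMSO. Unbound clearance is derived from total clearance.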

[2] = Clearance in rat at 0.5 mg/kg, iv by LC-MS/MS analysis; type: ADME, organism-based; conditions: in vivo; outline: as §1
[3] = Apparent permeability in MDCK cells; type: ADME, cell-based, Canis lupus familiaris; conditions: dog
Outline: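 Apparent permeability measured in parental MDCK cells.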

[4] = molecular target: Sodium channel protein type 5 subunit alpha (Homo sapiens, UniProt Q14524); experiment: Inhibition of human Nav1.5 expressed in HEK293 cells assessed as inhibition of sodium current at holding potential of -125 mV measured for 3 to 5 mins by whole cell voltage clamp method; type: cell-based
[5] = Fraction unbound in rat plasma at 5 uM measured after 45 mins by LC-MS/MS analysis; type: ADME, cell-free
[6] = Intrinsic clearance in rat liver microsomes at 1 uM measured after 40 mins in presence of NADPH by LC-MS/MS analysis; type: ADME; conditions: read-out: CLH
Outline: (§2)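 Clearance measured in rat or human liver microsomes. Test compound at 1 μM, microsomal protein at 250 μg/mL.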

[7] = Intrinsic clearance in human liver microsomes at 1 uM measured after 40 mins in presence of NADPH by LC-MS/MS analysis; type: ADME; conditions: read-out: CLH; outline: as §2
[8] = molecular target: Sodium channel protein type 9 subunit alpha (Homo sapiens, UniProt Q15858); experiment: Inhibition of human Nav1.7 expressed in HEK293 cells assessed as inhibition of sodium current at holding potential of -125 mV measured for 3 to 5 mins by whole cell voltage clamp method; type: cell-based
[9] = Dissociation constant, pKa of the compound at pH 1.7 to 11.2 by capillary electrophoresis method; type: physicochemical
Outline: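 pKa values calculated from capillary electrophoresis data collected over pH 1.7 to 11.2.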

[10] = Apparent permeability in MDCK cells assessed as drug recovery; type: ADME, cell-based, Canis lupus familiaris; conditions: dog, read-out: Drug recovery
[11] = Stability in bile duct cannulated Sprague-Dawley rat assessed as parent compound level in bile at 6.67 mg/kg, iv administered through catheter measured after 2 and 4 hrs post dose by LC-MS/MS analysis; type: ADME, organism-based; conditions: in vivo
[12] = Drug metabolism in bile duct cannulated Sprague-Dawley rat urine assessed as metabolite formation at 6.67 mg/kg, iv administered through catheter measured after 2 and 4 hrs post dose by LC-MS/MS analysis; type: ADME, organism-based; conditions: in vivo
[13] = Selectivity index, ratio of IC50 for human Nav1.5 expressed in HEK293 cells to IC50 for human Nav 1.7 expressed in HEK293 cells

Chain of Sodium channel protein type 9 subunit alpha (Q15858 whole entry): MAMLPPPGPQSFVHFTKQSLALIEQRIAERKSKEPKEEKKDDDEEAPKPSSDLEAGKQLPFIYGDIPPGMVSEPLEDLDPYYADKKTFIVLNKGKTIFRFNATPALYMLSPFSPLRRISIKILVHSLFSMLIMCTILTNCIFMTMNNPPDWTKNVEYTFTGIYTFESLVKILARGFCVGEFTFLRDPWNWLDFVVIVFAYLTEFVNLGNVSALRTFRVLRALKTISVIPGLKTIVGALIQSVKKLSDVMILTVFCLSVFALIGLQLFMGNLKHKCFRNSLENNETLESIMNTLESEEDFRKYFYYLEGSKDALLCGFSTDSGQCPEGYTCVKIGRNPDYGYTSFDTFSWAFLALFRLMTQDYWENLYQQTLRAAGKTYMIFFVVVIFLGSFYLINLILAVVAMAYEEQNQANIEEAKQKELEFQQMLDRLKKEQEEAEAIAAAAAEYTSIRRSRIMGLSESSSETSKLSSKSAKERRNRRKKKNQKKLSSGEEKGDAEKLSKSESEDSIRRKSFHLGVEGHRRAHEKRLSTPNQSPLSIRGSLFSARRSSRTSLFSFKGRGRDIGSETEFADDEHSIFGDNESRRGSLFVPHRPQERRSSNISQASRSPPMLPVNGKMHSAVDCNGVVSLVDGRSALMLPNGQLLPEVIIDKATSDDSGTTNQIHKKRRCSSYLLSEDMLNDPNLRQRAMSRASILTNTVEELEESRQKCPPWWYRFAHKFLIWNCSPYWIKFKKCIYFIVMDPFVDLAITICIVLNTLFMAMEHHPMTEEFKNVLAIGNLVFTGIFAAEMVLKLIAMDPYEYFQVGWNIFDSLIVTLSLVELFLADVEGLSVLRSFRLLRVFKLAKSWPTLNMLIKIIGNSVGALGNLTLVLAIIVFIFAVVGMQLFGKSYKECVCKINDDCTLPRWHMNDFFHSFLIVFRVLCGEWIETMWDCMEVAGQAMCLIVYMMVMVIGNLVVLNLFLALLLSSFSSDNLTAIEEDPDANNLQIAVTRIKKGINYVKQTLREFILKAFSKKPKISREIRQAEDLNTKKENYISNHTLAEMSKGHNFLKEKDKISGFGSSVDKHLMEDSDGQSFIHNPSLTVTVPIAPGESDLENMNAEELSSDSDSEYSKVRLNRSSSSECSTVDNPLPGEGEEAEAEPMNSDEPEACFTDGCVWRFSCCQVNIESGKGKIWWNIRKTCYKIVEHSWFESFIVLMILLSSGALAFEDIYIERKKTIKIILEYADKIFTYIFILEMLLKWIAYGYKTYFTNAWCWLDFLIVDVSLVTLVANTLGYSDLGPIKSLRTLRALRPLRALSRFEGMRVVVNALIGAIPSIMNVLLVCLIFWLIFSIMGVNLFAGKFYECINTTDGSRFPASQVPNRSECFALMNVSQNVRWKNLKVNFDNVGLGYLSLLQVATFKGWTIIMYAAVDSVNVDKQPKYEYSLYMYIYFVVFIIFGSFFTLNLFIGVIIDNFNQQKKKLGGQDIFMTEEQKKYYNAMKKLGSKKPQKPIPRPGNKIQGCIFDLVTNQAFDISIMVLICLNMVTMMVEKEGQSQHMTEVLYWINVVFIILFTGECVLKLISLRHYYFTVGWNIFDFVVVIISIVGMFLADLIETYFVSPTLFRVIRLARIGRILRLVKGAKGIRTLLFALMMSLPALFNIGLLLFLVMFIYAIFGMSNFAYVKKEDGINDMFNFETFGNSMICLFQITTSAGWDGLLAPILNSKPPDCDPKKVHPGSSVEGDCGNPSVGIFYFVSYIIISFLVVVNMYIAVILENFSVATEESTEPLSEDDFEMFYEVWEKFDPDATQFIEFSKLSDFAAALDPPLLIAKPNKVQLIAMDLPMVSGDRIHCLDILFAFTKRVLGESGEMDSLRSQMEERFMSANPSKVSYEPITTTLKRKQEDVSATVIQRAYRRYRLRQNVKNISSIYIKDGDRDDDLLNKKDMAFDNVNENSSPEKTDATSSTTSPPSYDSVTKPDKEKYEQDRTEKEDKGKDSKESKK
Chain of Sodium channel protein type 5 subunit alpha (Q14524 whole entry): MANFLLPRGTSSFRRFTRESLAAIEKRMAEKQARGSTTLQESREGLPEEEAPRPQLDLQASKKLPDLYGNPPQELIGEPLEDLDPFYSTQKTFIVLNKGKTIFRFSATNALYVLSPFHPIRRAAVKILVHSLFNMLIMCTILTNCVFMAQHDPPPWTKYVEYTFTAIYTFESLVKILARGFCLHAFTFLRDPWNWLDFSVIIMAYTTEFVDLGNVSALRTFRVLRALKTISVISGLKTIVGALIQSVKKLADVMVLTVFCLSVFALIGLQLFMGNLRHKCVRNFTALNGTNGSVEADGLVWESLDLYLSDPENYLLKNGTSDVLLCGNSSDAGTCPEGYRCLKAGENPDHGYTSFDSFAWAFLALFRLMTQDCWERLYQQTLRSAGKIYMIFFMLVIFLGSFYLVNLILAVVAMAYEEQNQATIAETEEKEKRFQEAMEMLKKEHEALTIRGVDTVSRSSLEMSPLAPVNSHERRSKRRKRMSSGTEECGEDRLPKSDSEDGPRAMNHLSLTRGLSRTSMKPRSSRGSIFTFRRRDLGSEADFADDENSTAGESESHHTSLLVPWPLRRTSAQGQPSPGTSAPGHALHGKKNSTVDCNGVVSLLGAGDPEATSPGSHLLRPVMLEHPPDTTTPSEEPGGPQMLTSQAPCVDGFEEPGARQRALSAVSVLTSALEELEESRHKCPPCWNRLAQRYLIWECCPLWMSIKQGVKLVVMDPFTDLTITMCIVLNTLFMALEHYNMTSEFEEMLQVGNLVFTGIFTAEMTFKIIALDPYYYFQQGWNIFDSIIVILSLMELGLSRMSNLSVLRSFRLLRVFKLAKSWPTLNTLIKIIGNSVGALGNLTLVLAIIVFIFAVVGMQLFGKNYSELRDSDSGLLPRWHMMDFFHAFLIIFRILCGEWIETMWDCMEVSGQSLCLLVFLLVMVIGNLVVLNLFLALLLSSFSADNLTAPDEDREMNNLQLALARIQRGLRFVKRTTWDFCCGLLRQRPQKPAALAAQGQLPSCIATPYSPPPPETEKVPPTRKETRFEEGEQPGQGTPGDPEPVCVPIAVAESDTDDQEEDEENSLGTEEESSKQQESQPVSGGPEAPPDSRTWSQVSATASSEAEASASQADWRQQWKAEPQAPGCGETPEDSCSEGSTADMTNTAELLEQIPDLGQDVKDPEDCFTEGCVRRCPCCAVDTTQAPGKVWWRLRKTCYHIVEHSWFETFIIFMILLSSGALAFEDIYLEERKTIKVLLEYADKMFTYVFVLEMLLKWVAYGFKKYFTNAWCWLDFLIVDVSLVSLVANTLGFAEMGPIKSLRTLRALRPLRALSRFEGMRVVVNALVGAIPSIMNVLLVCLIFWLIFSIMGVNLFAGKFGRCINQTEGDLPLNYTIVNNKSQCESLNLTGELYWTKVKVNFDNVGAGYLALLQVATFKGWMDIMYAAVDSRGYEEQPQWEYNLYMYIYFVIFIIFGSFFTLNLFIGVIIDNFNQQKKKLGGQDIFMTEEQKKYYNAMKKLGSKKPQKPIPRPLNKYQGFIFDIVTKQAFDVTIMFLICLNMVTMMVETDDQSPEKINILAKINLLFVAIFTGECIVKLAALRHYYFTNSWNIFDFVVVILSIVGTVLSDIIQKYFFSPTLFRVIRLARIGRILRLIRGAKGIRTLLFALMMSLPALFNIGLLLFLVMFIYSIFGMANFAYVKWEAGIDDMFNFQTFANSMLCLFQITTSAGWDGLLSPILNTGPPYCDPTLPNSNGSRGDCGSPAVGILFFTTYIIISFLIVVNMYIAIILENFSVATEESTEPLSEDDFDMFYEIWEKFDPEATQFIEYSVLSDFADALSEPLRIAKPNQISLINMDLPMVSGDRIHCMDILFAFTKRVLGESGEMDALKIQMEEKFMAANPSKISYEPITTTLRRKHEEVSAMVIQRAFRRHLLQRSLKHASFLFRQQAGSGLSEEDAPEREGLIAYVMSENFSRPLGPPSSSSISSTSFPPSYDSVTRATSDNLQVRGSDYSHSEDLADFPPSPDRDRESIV

CL free [1] [L/h/kg]	clearance [2] [mL/min/kg]	Papp [3] [×10⁻⁶ cm/s]	fraction unbound at 0.75 h, 5 µM [5]	microsomal CLint at 1 µM [6] [µL/min/mg]	microsomal CLint at 1 µM [7] [µL/min/mg]	IC50 [8] [nM]	pKa [9]	recovery [10] [%]	Stability [11]	Drug metabolism [12]	SMILES	IC50 [4] [µM]	Ratio IC50 [13]
–	65	< 1	–	39	–	–	–	–	–	–	N#Cc1cc(S(=O)(=O)Nc2ncns2)ccc1Oc1ccc(C(F)(F)F)cc1-c1cn[nH]c1	> 30	–
80	4	> 5	0.003	< 14	< 14	160	3.6	< 50	–	–	O=S(=O)(Nc1ncns1)c1ccc2c(-c3ccc(C(F)(F)F)cc3Br)cccc2c1	21	–
–	–	27	0.003	< 14	< 14	510	–	–	–	–	COc1cc(C(F)(F)F)ccc1-c1cccc2cc(S(=O)(=O)Nc3ccncn3)ccc12	> 30	–
49	0.817	12	0.001	52	25	590	6.7	–	–	–	COc1cc(C(F)(F)F)ccc1-c1cccc2cc(S(=O)(=O)Nc3nccs3)ccc12	21	–
–	–	> 5	0.001	< 14	15	48	3.6	< 50	–	–	Cc1cc(C(F)(F)F)ccc1-c1cccc2cc(S(=O)(=O)Nc3ncns3)ccc12	–	–
81	18.3	36	0.014	–	–	–	–	–	–	–	COc1cc(C(F)(F)F)ccc1-c1cnnc2cc(S(=O)(=O)Nc3nccs3)ccc12	–	–
160	40	3.2	0.013	–	–	–	–	–	–	–	COc1cc(C(F)(F)F)ccc1-c1n[nH]c(=O)c2cc(S(=O)(=O)Nc3nccs3)ccc12	–	–
–	–	9.5	–	25	16	> 30000	–	–	–	–	COc1cc(C(F)(F)F)ccc1-c1cccc2cc(S(=O)(=O)Nc3ccccn3)ccc12	–	–
–	68.3	1.3	–	19	–	120	–	–	–	–	Cn1nccc1-c1cc(C(F)(F)F)ccc1-c1cn(C)c2cc(S(=O)(=O)Nc3ncns3)ccc12	> 30	>200

Continued, compound first:

SMILES	CL free [1] [L/h/kg]	clearance [2] [mL/min/kg]	Papp [3] [×10⁻⁶ cm/s]	fraction unbound at 0.75 h, 5 µM [5]	microsomal CLint at 1 µM [6] [µL/min/mg]	microsomal CLint at 1 µM [7] [µL/min/mg]	IC50 [8] [nM]	pKa [9]	recovery [10] [%]	Stability [11]	Drug metabolism [12]	IC50 [4] [µM]	Ratio IC50 [13]
COc1cc(C(F)(F)F)ccc1-c1nccc2cc(S(=O)(=O)Nc3nccs3)ccc12	15	3	34	0.012	–	–	–	–	–	–	–	> 30	–
COc1cc(C(F)(F)F)ccc1-c1cccc2cc(S(=O)(=O)Nc3ncns3)ccc12	–	86.7	17	0.001	18	15	51	3.7	–	–	–	–	–
Cn1nccc1-c1cc(C(F)(F)F)ccc1-c1cccc2cc(S(=O)(=O)Nc3ncns3)ccc12	–	158	< 2	–	21	–	–	–	–	–	–	–	–
COc1cc(C(F)(F)F)ccc1-c1cccc2cc(S(=O)(=O)Nc3ncccn3)ccc12	–	–	36	–	< 14	17	1500	–	–	–	–	> 30	–
Cn1nccc1-c1cc(Cl)ccc1-c1cn(C)c2cc(S(=O)(=O)Nc3ncns3)ccc12	–	–	–	–	–	–	–	–	–	Stable	Metabolite_Notdetected	–	–
COc1cc(C(F)(F)F)ccc1-c1cccc2cc(S(=O)(=O)Nc3cscn3)ccc12	–	–	27	–	< 14	< 14	1400	7.2	–	–	–	21	–
O=S(=O)(Nc1ncns1)c1ccc2c(-c3ccc(C(F)(F)F)cc3O)cccc2c1	–	–	< 2	0.001	18	25	–	3.6	–	–	–	–	–
COc1cc(C(F)(F)F)ccc1-c1cccc2cc(S(=O)(=O)Nc3cncs3)ccc12	–	–	28	–	37	46	> 30000	–	–	–	–	–	–
O=S(=O)(Nc1ncns1)c1ccc2c(-c3ccc(C(F)(F)F)cc3C3=CCNCC3)cccc2c1	–	90	1.3	0.1	< 14	< 14	37	3.6	–	–	–	> 30	–
COc1cc(C(F)(F)F)ccc1-c1nccc2cc(S(=O)(=O)Nc3nccs3)cnc12	–	–	12	–	–	–	–	–	–	–	–	> 30	–
